Assay results from ChEMBL document CHEMBL1125686, “(Benzoylphenyl)piperidines: a new class of immunomodulators” (1991).

Tests used:
Mus musculus [1] = assay: […] induction of Thyl+ antigen expression on murine bone marrow cells at the concentration of 2.9 uM(Fraction A).(Control group); type: functional
In short: (§1)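 Bone marrow from female C57 BL/6 mice, 5–8 weeks old, separated on a discontinuous BSA gradient. Fraction A (lowest density) and fraction B (next lowest) resuspended at 10⁶ cells/mL in HBSS with 5% BSA. Cells incubated 24 h with one compound concentration, then stained directly with FITC anti-Thy1 and counted by epifluorescence microscopy. % Thy1⁺ cells recorded for treated and control cultures.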

Mus musculus [2] = assay: Proliferation induced by the mitogen alone-Concanavalin A (control blastogenesis), in mice cells dosed at 5 ug/mL; type: functional; design: unit not given here
In short: (§2)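 Splenocytes from female DBA/2 mice, 6–9 weeks old; red cells lysed with cold 0.17 M NH₄Cl. Cells plated at 5 × 10⁶ cells/mL in RPMI 1640 with 5% FCS, with compound (5–80 μg/mL range) and Con A, PWM or PHA at a batch-optimized concentration. Cultured 72 h at 37 °C, 5% CO₂, with [³H]thymidine for the final 24 h, read by scintillation. Triplicate wells; mean ± SD of three cultures.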

Mus musculus [3] = species on record: Mus musculus; assay: Proliferation induced by the mitogen alone-PWM (control blastogenesis), in Mice cells at a dose of 40 ug/mL; type: functional; design: unit not given here
In short: (§3)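 Splenocytes from female DBA/2 mice aged 6–9 weeks, red cells lysed with cold 0.17 M NH4Cl, cultured at 5 × 10⁶ cells/mL in RPMI 1640 with 5% FCS. Pokeweed mitogen added at a batch-adjusted optimal level, 72 h at 37 °C, 5% CO2. [³H]thymidine pulse for the final 24 h, then scintillation counting. Triplicates; mean ± SD of three cultures.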

Mus musculus [4] = assay: Maximal proliferation induced in the presence of the mitogen-Concanavalin A (stimulated blastogenesis) in mice cells dosed at 5 ug/mL; type: functional; design: unit not given here; in short: as §2
Mus musculus [5] = assay: […] induction of Thyl+ antigen expression on murine bone marrow cells at the concentration of 2.9 uM(Fraction B).(treated); type: functional; in short: as §1
Mus musculus [6] = assay: […] induction of Thyl+ antigen expression on murine bone marrow cells at the concentration of 2.9 uM(Fraction A).(treated); type: functional; in short: as §1
Mus musculus [7] = assay: […] induction of Thyl+ antigen expression on murine bone marrow cells at the concentration of 2.9 uM(Fraction B).(Control group); type: functional; in short: as §1
Mus musculus [8] = species on record: Mus musculus; assay: Maximal proliferation induced in the presence of the mitogen-PWM ( stimulated blastogenesis) in Mice cells at a dose of 40 ug/mL; type: functional; design: unit not given here; in short: as §2
Mus musculus [9] = assay: […] induction of Thyl+ antigen expression on murine bone marrow cells at the concentration of 3 uM(Fraction B).(Control group); type: functional; in short: as §1
Mus musculus [10] = assay: […] induction of Thyl+ antigen expression on murine bone marrow cells at the concentration of 3 uM(Fraction B).(treated); type: functional; in short: as §1
Mus musculus [11] = species on record: Mus musculus; assay: Proliferation induced by the mitogen alone-PHA (control blastogenesis), in Mice cells at a dose of 5 ug/mL; type: functional; design: unit not given here; in short: as §2
Mus musculus [12] = species on record: Mus musculus; assay: Proliferation induced by the mitogen alone-PWM (control blastogenesis), in Mice cells at a dose of 10 ug/mL; type: functional; design: unit not given here; in short: as §2
Mus musculus [13] = assay: […] induction of Thyl+ antigen expression on murine bone marrow cells at the concentration of 3 uM(Fraction A).(Control group); type: functional; in short: as §1
Mus musculus [14] = assay: Percent of Thyl+ positive cells / spleen x 10 e6 in nude mice (in vivo); type: functional
In short: (§4)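 Female nu/nu mice, 6–9 weeks old, dosed by gastric tube in 0.2 mL 2% arabic gum with 0.1% Tween-80; controls received vehicle only. Spleens taken 24 h later and splenocytes prepared. Thy1⁺ cells counted by direct FITC anti-Thy1 staining under epifluorescence. Five animals per group, mean ± SD.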

Mus musculus [15] = species on record: Mus musculus; assay: Maximal proliferation induced in the presence of the mitogen-PWM ( stimulated blastogenesis) in Mice cells at a dose of 10 ug/mL; type: functional; design: unit not given here; in short: as §2
Mus musculus [16] = species on record: Mus musculus; assay: Maximal proliferation induced in the presence of the mitogen-PHA ( stimulated blastogenesis) in Mice cells at a dose of 10 ug/mL
Mus musculus [17] = assay: Percent of restoration in nude mice (in vivo); type: functional; in short: as §4
Mus musculus [18] = assay: Percent of restoration of T- cell markers in nude mice (in vivo); type: functional; in short: as §4
Mus musculus [19] = assay: […] induction of Thyl+ antigen expression on murine bone marrow cells at the concentration of 3 uM(Fraction A).(treated); type: functional; in short: as §1
Mus musculus [20] = assay: Percent of Thyl+ positive cells, in nude mice (in vivo); type: functional; in short: as §4
Mus musculus [21] = species on record: Mus musculus; assay: Proliferation induced by the mitogen alone-PHA (control blastogenesis), in Mice cells at a dose of 10 ug/mL; type: functional; in short: as §2
Mus musculus [22] = species on record: Mus musculus; assay: Maximal proliferation induced by the test compound in the presence of the mitogen-PHA ( stimulated blastogenesis) in Mice cells at a dose of 10 ug/mL; type: functional; in short: as §2
Mus musculus [23] = assay: […] induction of Thyl+ antigen expression on murine bone marrow cells at the concentration of 7 uM(Fraction A).(Control group); type: functional; in short: as §1
Mus musculus [24] = assay: […] induction of Thyl+ antigen expression on murine bone marrow cells at the concentration of 7 uM(Fraction B).(Control group); type: functional; in short: as §1
Mus musculus [25] = assay: […] induction of Thyl+ antigen expression on murine bone marrow cells at the concentration of 7 uM(Fraction B).(treated); type: functional; in short: as §1
Mus musculus [26] = assay: […] induction of Thyl+ antigen expression on murine bone marrow cells at the concentration of 7 uM(Fraction A).(treated)); type: functional; in short: as §1
Mus musculus [27] = assay: […] induction of Thyl+ antigen expression on murine bone marrow cells at the concentration of 3.2 uM(Fraction B).(treated); type: functional; in short: as §1
Mus musculus [28] = assay: […] induction of Thyl+ antigen expression on murine bone marrow cells at the concentration of 3.2 uM(Fraction B).(Control group); type: functional; in short: as §1
Mus musculus [29] = assay: […] induction of Thyl+ antigen expression on murine bone marrow cells at the concentration of 3.2 uM(Fraction A).(Control group); type: functional; in short: as §1
Mus musculus [30] = assay: […] induction of Thyl+ antigen expression on murine bone marrow cells at the concentration of 3.2 uM(Fraction A).(treated); type: functional; in short: as §1
Mus musculus [31] = assay: […] induction of Thyl+ antigen expression on murine bone marrow cells at the concentration of 2.7 uM(Fraction A).(Control group); type: functional; in short: as §1
Mus musculus [32] = assay: […] induction of Thyl+ antigen expression on murine bone marrow cells at the concentration of 2.7 uM(Fraction B).(Control group); type: functional; in short: as §1
Mus musculus [33] = assay: […] induction of Thyl+ antigen expression on murine bone marrow cells at the concentration of 2.7 uM(Fraction A).(treated); type: functional; in short: as §1
Mus musculus [34] = assay: […] induction of Thyl+ antigen expression on murine bone marrow cells at the concentration of 2.7 uM(Fraction B).(treated); type: functional; in short: as §1
Mus musculus [35] = species on record: Mus musculus; assay: Proliferation induced by the mitogen alone-PWM (control blastogenesis), in Mice cells at a dose of 80 ug/mL; type: functional; design: unit not given here; in short: as §3
Mus musculus [36] = assay: […] induction of Thyl+ antigen expression on murine bone marrow cells at the concentration of 2.6 uM(Fraction A).(Control group); type: functional; in short: as §1
Mus musculus [37] = assay: […] induction of Thyl+ antigen expression on murine bone marrow cells at the concentration of 2.6 uM(Fraction B).(Control group); type: functional; in short: as §1
Mus musculus [38] = species on record: Mus musculus; assay: Maximal proliferation induced in the presence of the mitogen-PWM ( stimulated blastogenesis) in Mice cells at a dose of 80 ug/mL; type: functional; design: unit not given here; in short: as §2
Mus musculus [39] = assay: […] induction of Thyl+ antigen expression on murine bone marrow cells at the concentration of 2.6 uM(Fraction A).(treated); type: functional; in short: as §1
Mus musculus [40] = assay: […] induction of Thyl+ antigen expression on murine bone marrow cells at the concentration of 2.6 uM(Fraction B).(treated); type: functional; in short: as §1
Mus musculus [41] = assay: […] induction of Thyl+ antigen expression on murine bone marrow cells at the concentration of 2.5 uM(Fraction B).(Control group); type: functional; in short: as §1
Mus musculus [42] = assay: […] induction of Thyl+ antigen expression on murine bone marrow cells at the concentration of 2.5 uM(Fraction A).(treated); type: functional; in short: as §1
Mus musculus [43] = assay: […] induction of Thyl+ antigen expression on murine bone marrow cells at the concentration of 2.5 uM(Fraction A).(Control group); type: functional; in short: as §1
Mus musculus [44] = assay: […] induction of Thyl+ antigen expression on murine bone marrow cells at the concentration of 2.5 uM(Fraction B).(treated); type: functional; in short: as §1

## CC1CCN(c2ccc(N)cc2C(=O)c2ccc(Cl)cc2)CC1C (stereo unspecified)
Mus musculus [1]
  Differentiation: 6.1%
Mus musculus [2]
  Proliferative response: 48.6
Mus musculus [3]
  Proliferative response: 67.3
Mus musculus [4]
  Proliferative response: 50.2
Mus musculus [5]
  Differentiation: 3%
Mus musculus [6]
  Differentiation: 8.8%
Mus musculus [7]
  Differentiation: 6.1%
Mus musculus [8]
  Proliferative response: 75.8

## Nc1ccc(N2CCC(c3ccccc3)CC2)c(C(=O)c2ccc(Cl)cc2)c1
Mus musculus [2]
  Proliferative response: 263.2
Mus musculus [9]
  Differentiation: 5.2%
Mus musculus [10]
  Differentiation: 6.4%
Mus musculus [11]
  Proliferative response: 59.9
Mus musculus [12]
  Proliferative response: 95.7
Mus musculus [4]
  Proliferative response: 294.1
Mus musculus [13]
  Differentiation: 3.8%
Mus musculus [14]
  Thylpositive cells/spleen: 3.2e+06 cells/spleen
Mus musculus [15]
  Proliferative response: 115.3
Mus musculus [16]
  Proliferative response: 54.4
Mus musculus [17]
  Restoration: 7.4%
Mus musculus [18]
  Restoration: 12.5%
Mus musculus [19]
  Differentiation: 7%
Mus musculus [20]
  Thylpositive cells: 5.5%

## CC1CCN(c2ccc(N)cc2C(=O)c2ccc(Cl)cc2)CC1
Mus musculus [2]
  Proliferative response: 194.5
Mus musculus [21]
  Proliferative response: 12.8
Mus musculus [3]
  Proliferative response: 36.5
Mus musculus [22]
  Proliferative response: 43.5
Mus musculus [23]
  Differentiation: 5.6%
Mus musculus [4]
  Proliferative response: 269.5
Mus musculus [24]
  Differentiation: 5%
Mus musculus [14]
  Thylpositive cells/spleen: 6.65e+06 cells/spleen
Mus musculus [25]
  Differentiation: 11.4%
Mus musculus [26]
  Differentiation: 11.5%
Mus musculus [17]
  Restoration: 24.5%
Mus musculus [18]
  Restoration: 14.3%
Mus musculus [8]
  Proliferative response: 101.9
Mus musculus [20]
  Thylpositive cells: 6.9%

## CCCCC1CCN(c2ccc(N)cc2C(=O)c2ccc(Cl)cc2)CC1
Mus musculus [2]
  Proliferative response: 211.8
Mus musculus [27]
  Differentiation: 6.4%
Mus musculus [11]
  Proliferative response: 51.3
Mus musculus [12]
  Proliferative response: 78.4
Mus musculus [28]
  Differentiation: 5.2%
Mus musculus [4]
  Proliferative response: 289.2
Mus musculus [29]
  Differentiation: 3.8%
Mus musculus [14]
  Thylpositive cells/spleen: 2.05e+06 cells/spleen
Mus musculus [15]
  Proliferative response: 81.7
Mus musculus [16]
  Proliferative response: 59.1
Mus musculus [17]
  Restoration: 0.6%
Mus musculus [18]
  Restoration: 3.6%
Mus musculus [20]
  Thylpositive cells: 3.5%
Mus musculus [30]
  Differentiation: 4.2%

## CC1CCCCN1c1ccc(N)cc1C(=O)c1ccc(Cl)cc1 (stereo unspecified)
Mus musculus [2]
  Proliferative response: 131.5
Mus musculus [31]
  Differentiation: 5.6%
Mus musculus [3]
  Proliferative response: 55.8
Mus musculus [4]
  Proliferative response: 295
Mus musculus [32]
  Differentiation: 5%
Mus musculus [33]
  Differentiation: 6%
Mus musculus [34]
  Differentiation: 4.4%
Mus musculus [8]
  Proliferative response: 58.1

## CC1CCCN(c2ccc(N)cc2C(=O)c2ccc(Cl)cc2)C1 (stereo unspecified)
Mus musculus [35]
  Proliferative response: 41.3
Mus musculus [2]
  Proliferative response: 124.4
Mus musculus [36]
  Differentiation: 5%
Mus musculus [37]
  Differentiation: 3.8%
Mus musculus [38]
  Proliferative response: 45
Mus musculus [4]
  Proliferative response: 141.6
Mus musculus [39]
  Differentiation: 6.7%
Mus musculus [40]
  Differentiation: 5%

## CCOC(=O)Nc1ccc(N2CCC(C)CC2)c(C(=O)c2ccc(Cl)cc2)c1
Mus musculus [2]
  Proliferative response: 8
Mus musculus [41]
  Differentiation: 6.1%
Mus musculus [42]
  Differentiation: 11.6%
Mus musculus [43]
  Differentiation: 6.1%
Mus musculus [4]
  Proliferative response: 16.3
Mus musculus [44]
  Differentiation: 5.5%
Mus musculus [14]
  Thylpositive cells/spleen: 2.5e+06 cells/spleen
Mus musculus [17]
  Restoration: 3.3%
Mus musculus [18]
  Restoration: 3.2%
Mus musculus [20]
  Thylpositive cells: 3.4%
